PMC6982536 (Nature chemical biology, 2019)
pEC50: −log10 of the molar value.

Columns and labels:
[1] = system: FKBP/FRB; conditions: read-out: EC50 (published value); cited from earlier work
[2] = molecular target: FKBP/FRB^T2098L (Homo sapiens, UniProt P42345+P62942, T2098L); type: cell-based; conditions: high ligand concentration, Fig. 3a conditions 11 and 12
[3] = system: NarX/NarL; type: cell-based
In short: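 HEK293 (37 °C, 5% CO2, DMEM) seeded at 50 000 cells/well 24 h before Lipofectamine 2000 transfection with 400 ng DNA, including NarL and a NarL-inducible Cerulean reporter. After 4 h, medium was replaced with fresh medium ± ligand. At 48 h, cells were Accutase-detached for flow cytometry. Total intensity (mean Cerulean of reporter-positive cells × positive fraction) was normalised to mCherry transfection-control total intensity.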

[4] = system: CMV promoter; assay: iRFP expression from the CMV promoter in HEK cells with ligand; type: cell-based; conditions: 1µM of procaterol or 2 µM of epinephrine vs DMEM
In short: (§1)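 HEK293 cultured at 37 °C, 5% CO2 in DMEM were seeded at 50 000 cells/well 24 h before transfection. Transfection used 400 ng reporter-containing DNA with Lipofectamine 2000 (3.75 µl per 1 µg DNA). Four hours later, medium was swapped for fresh medium with or without ligand.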

[5] = system: EF1α promoter; assay: iRFP expression from the EF1α promoter in HEK cells with ligand; type: cell-based; conditions: 1µM of procaterol or 2 µM of epinephrine vs DMEM
In short: as §1

[6] = molecular target: β2AR^∆C::V2R^∆N::H^mut / β-arrestin::N^mut (Homo sapiens, UniProt P07550); assay: GPCR/β-arrestin interaction rewired via TCS; type: cell-based

FKBP/FRB^T2098L, sequence (P62942 whole entry): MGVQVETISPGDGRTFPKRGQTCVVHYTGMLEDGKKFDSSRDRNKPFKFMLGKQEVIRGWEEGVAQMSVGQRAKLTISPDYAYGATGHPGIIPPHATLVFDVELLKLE
FKBP/FRB^T2098L, sequence (P42345 2012-2144 T2098L limits assumed): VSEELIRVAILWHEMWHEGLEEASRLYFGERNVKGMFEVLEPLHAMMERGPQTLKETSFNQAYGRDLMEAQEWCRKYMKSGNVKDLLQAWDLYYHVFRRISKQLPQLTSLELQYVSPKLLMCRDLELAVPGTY

Compound | pEC50 [1] | dynamic range of ligand-induced signaling [2] | effect on wild-type NarX/NarL signaling ([3]; A/C, Fig. 3a conditions 2 and 3) | induction of the CMV promoter [4] | effect on EF1α promoter [5] | pEC50 [6] | effect on signaling via NarX/NarL system ([3]; procaterol, Fig. 4b conditions 2 and 3)
CO[C@H]1[C@@H](O)[C@H](C)C[C@H](C)/C=C/C=C/C=C(\C)[C@@H](c2c[nH]c3c(C)cccc23)C[C@@H]2CC[C@@H](C)[C@@](O)(O2)C(=O)C(=O)N2CCCC[C@H]2C(=O)O[C@H]([C@H](C)C[C@@H]2CC[C@@H](O)[C@H](OC)C2)C[C@H](O)[C@H](C)/C=C(\C)[C@H]1O [A/C, C16-(S)-7-methylindolerapamycin] | 8.00 | above 3 orders of magnitude | did not affect | – | – | – | –
CNC[C@H](O)c1ccc(O)c(O)c1 [Epinephrine] | – | – | – | factor of two | not affected | – | –
CCC(NC(C)C)C(O)c1ccc(O)c2[nH]c(=O)ccc12 (stereo not drawn) [Procaterol] | – | – | – | factor of two | not affected | 8.30 | did not affect
